Activity calls are given as the source filed them. No cut-off for these calls is given here.
Key:
Rattus norvegicus [1] = experiment: Percentage of fall in systolic blood pressure (SBP) at the following hours after dosing at 75 mg/kg (po) at 7.5 hr in spontaneously hypertensive rats(SHR); NS means not significant; assay type: functional, organism-based; set-up: dose 75 mg/kg; conditions: Artery
Procedure, shortened: (§1)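 Male spontaneously hypertensive rats (Wistar-Kyoto strain), unanesthetized, dosed orally; systolic pressure measured by indirect tail cuff. Before each reading, rats warmed at 35-37 °C for 15-20 min to dilate the caudal artery. Five rats per treatment group; result is percentage fall in systolic pressure versus untreated control. Significance tested against control.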

Rattus norvegicus [2] = experiment: Percentage of fall in systolic blood pressure (SBP) at the following hours after dosing at 75 mg/kg (po) at 5 hr in spontaneously hypertensive rats(SHR); NS means not significant; assay type: functional, organism-based; set-up: dose 75 mg/kg; conditions: Artery; procedure, shortened: as §1
Rattus norvegicus [3] = experiment: […] systolic blood pressure (SBP) for compound-treated group relative to the value for untreated control at 75 mg/kg dose (po) in spontaneously hypertensive rats(SHR); assay type: functional, Artery; procedure, shortened: as §1
Rattus norvegicus [4] = experiment: Percentage of fall in systolic blood pressure (SBP) at the following hours after dosing at 75 mg/kg (po) at 2 hr in spontaneously hypertensive rats(SHR); NS means not significant; assay type: functional, organism-based; set-up: dose 75 mg/kg; conditions: Artery; procedure, shortened: as §1
Rattus norvegicus [5] = experiment: Percentage of fall in systolic blood pressure (SBP) at the following hours after dosing at 75 mg/kg (po) at 24 hr in spontaneously hypertensive rats(SHR); NS means not significant; assay type: functional, organism-based; set-up: dose 75 mg/kg; conditions: Artery; procedure, shortened: as §1
Rattus norvegicus [6] = experiment: Percentage of fall in systolic blood pressure (SBP) at the following hours after dosing at 75 mg/kg (po) at 24 hr in spontaneously hypertensive rats(SHR); assay type: functional, Artery; procedure, shortened: as §1
Rattus norvegicus [7] = experiment: Percentage of fall in systolic blood pressure (SBP) at the following hours after dosing at 75 mg/kg (po) at 7.5 hr in spontaneously hypertensive rats(SHR); assay type: functional, Artery; procedure, shortened: as §1
Rattus norvegicus [8] = experiment: Percentage of fall in systolic blood pressure (SBP) at the following hours after dosing at 75 mg/kg (po) at 2 hr in spontaneously hypertensive rats(SHR):NS means not significant; assay type: functional, organism-based; set-up: dose 75 mg/kg; conditions: Artery; procedure, shortened: as §1
Rattus norvegicus [9] = experiment: Evaluated for the percentage inhibition of the depressor response of isoproterenol (0.25 mg/kg, iv) in spontaneously hypertensive rats at 150 mg/kg peroral dose; NI means no inhibition at 10 mg/kg, iv
Rattus norvegicus [10] = experiment: Percentage of fall in systolic blood pressure (SBP) at the following hours after dosing at 75 mg/kg (po) at 5 hr in spontaneously hypertensive rats(SHR); assay type: functional, Artery; procedure, shortened: as §1
Rattus norvegicus [11] = experiment: Percentage of fall in systolic blood pressure (SBP) at the following hours after dosing at 8 mg/kg (po) at 5 hr in spontaneously hypertensive rats(SHR);NS means not significant; assay type: functional, organism-based; set-up: dose 8 mg/kg; conditions: Artery; procedure, shortened: as §1
Rattus norvegicus [12] = experiment: Percentage of fall in systolic blood pressure (SBP) at the following hours after dosing at 17 mg/kg (po) at 5 hr in spontaneously hypertensive rats(SHR); assay type: functional, Artery; procedure, shortened: as §1
Rattus norvegicus [13] = experiment: […] systolic blood pressure (SBP) for compound-treated group relative to the value for untreated control at 8 mg/kg dose (po) in spontaneously hypertensive rats(SHR); assay type: functional, Artery; procedure, shortened: as §1
Rattus norvegicus [14] = experiment: Percentage of fall in systolic blood pressure (SBP) at the following hours after dosing at 8 mg/kg (po) at 7.5 hr in spontaneously hypertensive rats(SHR); assay type: functional, Artery; procedure, shortened: as §1
Rattus norvegicus [15] = experiment: […] systolic blood pressure (SBP) for compound-treated group relative to the value for untreated control at 17 mg/kg dose (po) in spontaneously hypertensive rats(SHR); assay type: functional, Artery; procedure, shortened: as §1
Rattus norvegicus [16] = experiment: Evaluated for the percentage inhibition of the depressor response of isoproterenol (0.25 mg/kg, iv) in spontaneously hypertensive rats at 150 mg/kg perorally; NI means no inhibition at 10 mg/kg, iv; assay type: functional, organism-based
Procedure, shortened: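 Male SHR, three per group, dosed orally 150 mg/kg as suspension in 4% Clearjel. At 4 h, anesthetized with sodium pentobarbital (45 mg/kg, ip); femoral artery and vein cannulated; arterial pressure monitored continuously. Isoproterenol given iv in 0.1 mL saline; depressor response compared with Clearjel vehicle-treated rats as percentage inhibition.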

Adrenergic receptor beta [17] = target: T1, Adrenergic receptor beta (Rattus norvegicus, UniProt P18090+P10608+P26255); experiment: Evaluated for beta-receptor affinity, determined in rat brain membrane fraction with [3H]- dihydroalprenolol; assay type: cell membranes
Procedure, shortened: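 Rat brain with cerebellum removed, homogenized in ice-cold 50 mM Tris-HCl pH 8.0 and spun at 50000g for 15 min, pellet washed once more the same way. Binding used 0.4-0.6 mg protein, 1 nM [3H]dihydroalprenolol, 50 mM Tris pH 8.0, and 5-10 competitor concentrations. IC50 read visually from a semilog plot; Ki from Cheng-Prusoff with KD approximately 1 nM.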

Rattus norvegicus [18] = experiment: Percentage of fall in systolic blood pressure (SBP) at the following hours after dosing at 17 mg/kg (po) at 24 hr in spontaneously hypertensive rats(SHR);NS means not significant; assay type: functional, organism-based; set-up: dose 17 mg/kg; conditions: Artery; procedure, shortened: as §1
Rattus norvegicus [19] = experiment: Percentage of fall in systolic blood pressure (SBP) at the following hours after dosing at 17 mg/kg (po) at 7.5 hr in spontaneously hypertensive rats(SHR); assay type: functional, Artery; procedure, shortened: as §1
Rattus norvegicus [20] = experiment: Percentage of fall in systolic blood pressure (SBP) at the following hours after dosing at 8 mg/kg (po) at 2 hr in spontaneously hypertensive rats(SHR); assay type: functional, Artery; procedure, shortened: as §1
Rattus norvegicus [21] = experiment: Percentage of fall in systolic blood pressure (SBP) at the following hours after dosing at 8 mg/kg (po) at 24 hr in spontaneously hypertensive rats(SHR);NS means not significant; assay type: functional, organism-based; set-up: dose 8 mg/kg; conditions: Artery; procedure, shortened: as §1
Rattus norvegicus [22] = experiment: Percentage of fall in systolic blood pressure (SBP) at the following hours after dosing at 17 mg/kg (po) at 2 hr in spontaneously hypertensive rats(SHR); assay type: functional, Artery; procedure, shortened: as §1
Rattus norvegicus [23] = experiment: Percentage of fall in systolic blood pressure (SBP) after dosing at 17 mg/kg (po) at 2 hr in spontaneously hypertensive rats(SHR). NS means not significant; assay type: functional, organism-based; set-up: dose 17 mg/kg; conditions: Artery; procedure, shortened: as §1
Rattus norvegicus [24] = experiment: Percentage of fall in systolic blood pressure (SBP) after dosing at 17 mg/kg (po) at 24 hr in spontaneously hypertensive rats(SHR); assay type: functional, Artery; procedure, shortened: as §1
Rattus norvegicus [25] = experiment: Percentage of fall in systolic blood pressure (SBP) after dosing at 8 mg/kg (po) at 7.5 hr in spontaneously hypertensive rats(SHR); assay type: functional, Artery; procedure, shortened: as §1
Rattus norvegicus [26] = experiment: Percentage of fall in systolic blood pressure (SBP) at the following hours after dosing at 8 mg/kg (po) at 5 hr in spontaneously hypertensive rats(SHR); assay type: functional, Artery; procedure, shortened: as §1
Rattus norvegicus [27] = experiment: Percentage of fall in systolic blood pressure (SBP) after dosing at 8 mg/kg (po) at 2 hr in spontaneously hypertensive rats(SHR). NS means not significant; assay type: functional, organism-based; set-up: dose 8 mg/kg; conditions: Artery; procedure, shortened: as §1
Rattus norvegicus [28] = experiment: Percentage of fall in systolic blood pressure (SBP) after dosing at 17 mg/kg (po) at 5 hr in spontaneously hypertensive rats(SHR); assay type: functional, Artery; procedure, shortened: as §1
Rattus norvegicus [29] = experiment: Percentage of fall in systolic blood pressure (SBP) after dosing at 17 mg/kg (po) at 7.5 hr in spontaneously hypertensive rats(SHR); assay type: functional, Artery; procedure, shortened: as §1
Adrenergic receptor beta [30] = target: T1, Adrenergic receptor beta; experiment: Evaluated for beta-receptor affinity determined in rat brain membrane fraction with [3H]- dihydroalprenolol; assay type: cell membranes
Rattus norvegicus [31] = experiment: Percentage of fall in systolic blood pressure (SBP) after dosing at 8 mg/kg at 24 hr in spontaneously hypertensive rats(SHR). NS means not significant; assay type: functional, organism-based; set-up: dose 8 mg/kg; conditions: Artery; procedure, shortened: as §1
Rattus norvegicus [32] = experiment: Percentage of fall in systolic blood pressure (SBP) at the following hours after dosing at 75 mg/kg (po) at 2 hr in spontaneously hypertensive rats(SHR); assay type: functional, Artery; procedure, shortened: as §1

In the case of `CCCCCNCC(O)COc1ccc2c(=O)c(-c3ccccc3)c(-c3ccccc3)oc2c1` (configuration not stated), the “Decrease in SBP” value (Rattus norvegicus [1]) is reported as “inactive”, the “Decrease in SBP” value (Rattus norvegicus [2]) is reported as “inactive” and the SBP (Rattus norvegicus [3]) is reported as 191 mmHg. For the same compound, the “Decrease in SBP” value (Rattus norvegicus [4]) was “inactive” and the “Decrease in SBP” value (Rattus norvegicus [5]) was “inactive”.
For `C=CCNCC(O)COc1ccc2c(=O)c(-c3ccccc3)c(-c3ccccc3)oc2c1` (configuration not stated), the “Decrease in SBP” value (Rattus norvegicus [6]) was 9%, the “Decrease in SBP” value (Rattus norvegicus [7]) was 11% and the SBP (Rattus norvegicus [3]) was 197 mmHg. The “Decrease in SBP” value (Rattus norvegicus [8]) was “inactive”, the inhibition (Rattus norvegicus [9]) was “inactive” and the “Decrease in SBP” value (Rattus norvegicus [10]) was 10%.
For `O=c1c(-c2ccccc2)c(-c2ccccc2)oc2cc(OCC(O)CNC3CC3)ccc12` (configuration not stated), the “Decrease in SBP” value (Rattus norvegicus [11]) was “inactive”, the “Decrease in SBP” value (Rattus norvegicus [12]) was 23% and the SBP (Rattus norvegicus [13]) was 188 mmHg. For the same compound, the “Decrease in SBP” value (Rattus norvegicus [14]) was 10%, the SBP (Rattus norvegicus [15]) was 193 mmHg and the inhibition (Rattus norvegicus [16]) was “inactive”. The Ki (Adrenergic receptor beta [17]) was > 0.00005 M, the “Decrease in SBP” value (Rattus norvegicus [18]) was “inactive” and the “Decrease in SBP” value (Rattus norvegicus [19]) was 18%. For the same compound, the “Decrease in SBP” value (Rattus norvegicus [20]) was 7%, the “Decrease in SBP” value (Rattus norvegicus [21]) was “inactive” and the “Decrease in SBP” value (Rattus norvegicus [22]) was 10%.
For `CCCCNCC(O)COc1ccc2c(=O)c(-c3ccccc3)c(-c3ccccc3)oc2c1` (configuration not stated), the “Decrease in SBP” value (Rattus norvegicus [2]) was “inactive”, the “Decrease in SBP” value (Rattus norvegicus [7]) was 11% and the SBP (Rattus norvegicus [3]) was 199 mmHg. For the same compound, the “Decrease in SBP” value (Rattus norvegicus [4]) was “inactive”, the Ki (Adrenergic receptor beta [17]) was > 0.00005 M and the “Decrease in SBP” value (Rattus norvegicus [5]) was “inactive”.
For `CCCCCCNCC(O)COc1ccc2c(=O)c(-c3ccccc3)c(-c3ccccc3)oc2c1.Cl` (configuration not stated), the “Decrease in SBP” value (Rattus norvegicus [1]) was “inactive”, the “Decrease in SBP” value (Rattus norvegicus [2]) was “inactive” and the SBP (Rattus norvegicus [3]) was 200 mmHg. The “Decrease in SBP” value (Rattus norvegicus [4]) was “inactive” and the “Decrease in SBP” value (Rattus norvegicus [5]) was “inactive”.
With `CC(C)NCC(O)COc1ccc2c(=O)c(-c3ccccc3)c(-c3ccccc3)oc2c1.Cl` (configuration not stated) the “Decrease in SBP” value (Rattus norvegicus [23]) was “inactive”, the “Decrease in SBP” value (Rattus norvegicus [24]) was 11% and the SBP (Rattus norvegicus [13]) was 198 mmHg. The SBP (Rattus norvegicus [15]) was 195 mmHg, the inhibition (Rattus norvegicus [16]) was “inactive” and the “Decrease in SBP” value (Rattus norvegicus [25]) was 8%. The “Decrease in SBP” value (Rattus norvegicus [26]) was 10%, the “Decrease in SBP” value (Rattus norvegicus [27]) was “inactive” and the “Decrease in SBP” value (Rattus norvegicus [28]) was 14%. For the same compound, the “Decrease in SBP” value (Rattus norvegicus [29]) was 20%, the Ki (Adrenergic receptor beta [30]) was > 0.00005 M and the “Decrease in SBP” value (Rattus norvegicus [31]) was “inactive”.
For `CCC(C)NCC(O)COc1ccc2c(=O)c(-c3ccccc3)c(-c3ccccc3)oc2c1` (configuration not stated), the “Decrease in SBP” value (Rattus norvegicus [6]) was 19%, the “Decrease in SBP” value (Rattus norvegicus [7]) was 19% and the SBP (Rattus norvegicus [3]) was 210 mmHg. The “Decrease in SBP” value (Rattus norvegicus [32]) was 12%, the inhibition (Rattus norvegicus [9]) was “inactive” and the “Decrease in SBP” value (Rattus norvegicus [10]) was 18%.
